These results are taken from ChEMBL document CHEMBL4004881, “Perfluorinated hydroxamic acids are potent and selective inhibitors of HDAC-like enzymes from Pseudomonas aeruginosa” (Bioorg Med Chem Lett, 2017).

Experiment [1] is described as follows: Inhibition of Pseudomonas aeruginosa PA0321 using Boc-Lys(trifluoroacetyl)-AMC as substrate preincubated for 30 mins followed by substrate addition measured after 60 mins by trypsin-based fluorescence assay.
Experiment [2] in a line: Inhibition of Pseudomonas aeruginosa PA1409 using Boc-Lys(trifluoroacetyl)-AMC as substrate preincubated for 30 mins followed by substrate addition measured after 60 mins by trypsin-based fluorescence assay.
Experiment [3] is described as follows: Inhibition of Pseudomonas aeruginosa PA3774 using Boc-Lys(trifluoroacetyl)-AMC as substrate preincubated for 30 mins followed by substrate addition measured after 60 mins by trypsin-based fluorescence assay.
The nature of experiment [4]: Inhibition of Bordetella HDAH using Boc-Lys(trifluoroacetyl)-AMC as substrate preincubated for 30 mins followed by substrate addition measured after 60 mins by trypsin-based fluorescence assay. The method, boiled down:
(§1)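 Bacterial HDAH activity was measured by a fluorogenic assay in which the deacetylated substrate is converted to fluorescent dye by trypsin. Ki was calculated via Cheng-Prusoff from IC50 values, which were fitted to dose-response curves spanning 10 ligand concentrations.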

A short description of experiment [5]: Inhibition of Alcaligenes HDAH using Boc-Lys(trifluoroacetyl)-AMC as substrate preincubated for 30 mins followed by substrate addition measured after 60 mins by trypsin-based fluorescence assay. The method, boiled down:
as §1

The next experiment concerns the target Histone deacetylase 1 (Homo sapiens, UniProt Q13547). As to the kind of experiment: Inhibition of human HDAC1 using Boc-Lys(Ac)-AMC as substrate preincubated for 30 mins followed by substrate addition measured after 60 mins by trypsin-based fluorescence assay. The method, boiled down: (§2)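 Fluorogenic deacetylase assay with Boc-Lys(Ac)-AMC substrate. After a 30 min incubation, trypsin was added to convert the deacetylated substrate to the fluorescent dye.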

Experiment [6] addresses T1, Protein deacetylase HDAC6 (Homo sapiens, UniProt Q9UBN7).
T1 sequence (Q9UBN7 whole entry): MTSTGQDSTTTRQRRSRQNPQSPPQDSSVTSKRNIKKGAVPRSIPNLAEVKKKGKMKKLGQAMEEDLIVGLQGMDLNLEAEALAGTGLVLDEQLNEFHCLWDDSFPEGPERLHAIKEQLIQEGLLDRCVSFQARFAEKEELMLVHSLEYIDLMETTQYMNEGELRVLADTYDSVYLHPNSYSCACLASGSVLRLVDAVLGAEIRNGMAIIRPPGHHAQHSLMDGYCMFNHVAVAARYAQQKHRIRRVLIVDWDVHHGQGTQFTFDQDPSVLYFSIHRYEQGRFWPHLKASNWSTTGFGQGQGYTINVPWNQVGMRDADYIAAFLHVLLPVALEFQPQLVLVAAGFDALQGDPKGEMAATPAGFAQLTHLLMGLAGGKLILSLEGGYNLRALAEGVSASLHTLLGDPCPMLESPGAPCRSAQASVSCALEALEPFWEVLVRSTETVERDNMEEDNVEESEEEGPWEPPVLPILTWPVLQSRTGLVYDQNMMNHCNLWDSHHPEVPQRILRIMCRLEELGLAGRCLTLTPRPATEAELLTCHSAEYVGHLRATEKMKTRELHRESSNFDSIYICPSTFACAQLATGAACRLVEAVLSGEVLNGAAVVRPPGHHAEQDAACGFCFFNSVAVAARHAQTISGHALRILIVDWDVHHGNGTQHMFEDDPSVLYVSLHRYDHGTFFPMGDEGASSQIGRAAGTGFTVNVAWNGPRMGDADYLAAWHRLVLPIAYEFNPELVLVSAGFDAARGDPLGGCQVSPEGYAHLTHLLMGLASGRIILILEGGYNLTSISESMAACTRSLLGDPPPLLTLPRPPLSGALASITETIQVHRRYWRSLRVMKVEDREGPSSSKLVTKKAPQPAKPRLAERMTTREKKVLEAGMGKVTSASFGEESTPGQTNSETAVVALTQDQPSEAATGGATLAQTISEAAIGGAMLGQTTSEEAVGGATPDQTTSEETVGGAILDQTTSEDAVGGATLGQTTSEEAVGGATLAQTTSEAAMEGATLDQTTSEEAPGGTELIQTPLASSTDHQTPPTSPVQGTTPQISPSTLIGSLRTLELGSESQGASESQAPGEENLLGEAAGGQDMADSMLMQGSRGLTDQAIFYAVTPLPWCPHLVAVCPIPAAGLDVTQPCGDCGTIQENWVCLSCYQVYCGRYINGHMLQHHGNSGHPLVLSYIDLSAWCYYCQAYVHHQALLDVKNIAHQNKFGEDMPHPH
Description: Inhibition of human HDAC6 using Boc-Lys(Ac)-AMC as substrate preincubated for 30 mins followed by substrate addition measured after 60 mins by trypsin-based fluorescence assay. The method, boiled down:
as §2

The next experiment has as its target T2, Histone deacetylase 7 (Homo sapiens, UniProt Q8WUI4).
T2 sequence (Q8WUI4 whole entry): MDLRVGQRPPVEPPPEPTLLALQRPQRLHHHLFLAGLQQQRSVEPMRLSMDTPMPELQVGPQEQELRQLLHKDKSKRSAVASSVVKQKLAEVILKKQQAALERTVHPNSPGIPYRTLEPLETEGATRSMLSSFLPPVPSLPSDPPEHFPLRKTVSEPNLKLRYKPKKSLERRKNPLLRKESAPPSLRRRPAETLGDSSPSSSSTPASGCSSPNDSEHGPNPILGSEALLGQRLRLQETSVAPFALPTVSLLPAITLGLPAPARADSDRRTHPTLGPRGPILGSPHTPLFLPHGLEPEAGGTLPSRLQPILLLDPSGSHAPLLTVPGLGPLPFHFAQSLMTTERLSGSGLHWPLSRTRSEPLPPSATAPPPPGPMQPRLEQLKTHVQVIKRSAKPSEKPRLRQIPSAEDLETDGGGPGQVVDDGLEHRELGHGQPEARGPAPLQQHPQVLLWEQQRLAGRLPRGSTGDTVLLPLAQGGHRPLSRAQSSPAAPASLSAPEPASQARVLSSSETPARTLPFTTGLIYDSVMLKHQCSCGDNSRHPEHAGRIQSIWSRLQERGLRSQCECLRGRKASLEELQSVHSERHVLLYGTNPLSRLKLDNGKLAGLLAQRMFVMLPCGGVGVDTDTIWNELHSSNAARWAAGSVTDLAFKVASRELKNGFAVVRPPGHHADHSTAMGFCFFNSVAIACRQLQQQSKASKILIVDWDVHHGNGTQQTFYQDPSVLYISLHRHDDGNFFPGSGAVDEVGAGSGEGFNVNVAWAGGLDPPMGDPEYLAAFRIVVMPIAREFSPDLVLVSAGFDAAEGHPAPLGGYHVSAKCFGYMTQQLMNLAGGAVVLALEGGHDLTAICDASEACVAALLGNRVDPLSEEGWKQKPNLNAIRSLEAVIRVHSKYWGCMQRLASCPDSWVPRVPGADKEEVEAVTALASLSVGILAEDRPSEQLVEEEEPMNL
As to the kind of experiment: Inhibition of human HDAC7 using Boc-Lys(trifluoroacetyl)-AMC as substrate preincubated for 30 mins followed by substrate addition measured after 60 mins by trypsin-based fluorescence assay. The method, boiled down: (§3)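 Boc-Lys(trifluoroacetyl)-AMC served as substrate in a fluorogenic activity assay. Trypsin was added after a 30 min incubation to release the fluorescent dye from the deacetylated product. IC50 values came from 10-point ligand dose-response curves and were converted to Ki by the Cheng-Prusoff relation.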

A further experiment concerns the target T3, Histone deacetylase 8 (Homo sapiens, UniProt Q9BY41).
T3 sequence (Q9BY41 whole entry): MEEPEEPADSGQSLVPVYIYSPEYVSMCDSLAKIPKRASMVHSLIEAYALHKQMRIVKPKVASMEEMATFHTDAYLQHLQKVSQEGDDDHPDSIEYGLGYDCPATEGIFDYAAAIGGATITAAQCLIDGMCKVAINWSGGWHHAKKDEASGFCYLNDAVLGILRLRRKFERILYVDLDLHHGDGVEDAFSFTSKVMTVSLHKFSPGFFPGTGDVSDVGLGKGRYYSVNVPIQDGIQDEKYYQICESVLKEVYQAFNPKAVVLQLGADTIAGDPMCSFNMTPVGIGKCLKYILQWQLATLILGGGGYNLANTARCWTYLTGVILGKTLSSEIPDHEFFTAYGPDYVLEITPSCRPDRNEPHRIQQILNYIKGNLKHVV
Description: Inhibition of human HDAC8 using Boc-Lys(trifluoroacetyl)-AMC as substrate preincubated for 30 mins followed by substrate addition measured after 60 mins by trypsin-based fluorescence assay. The method, boiled down:
as §3

The target of another experiment is Histone deacetylase 4 (Homo sapiens, UniProt P56524). Description: Inhibition of human HDAC4 using Boc-Lys(trifluoroacetyl)-AMC as substrate preincubated for 30 mins followed by substrate addition measured after 60 mins by trypsin-based fluorescence assay.
The target in a further experiment is Histone deacetylase 5 (Homo sapiens, UniProt Q9UQL6). As to the kind of experiment: Inhibition of human HDAC5 using Boc-Lys(trifluoroacetyl)-AMC as substrate preincubated for 30 mins followed by substrate addition measured after 60 mins by trypsin-based fluorescence assay.

Bounds are passed on as bounds.

Histone deacetylase 4, sequence (P56524 whole entry): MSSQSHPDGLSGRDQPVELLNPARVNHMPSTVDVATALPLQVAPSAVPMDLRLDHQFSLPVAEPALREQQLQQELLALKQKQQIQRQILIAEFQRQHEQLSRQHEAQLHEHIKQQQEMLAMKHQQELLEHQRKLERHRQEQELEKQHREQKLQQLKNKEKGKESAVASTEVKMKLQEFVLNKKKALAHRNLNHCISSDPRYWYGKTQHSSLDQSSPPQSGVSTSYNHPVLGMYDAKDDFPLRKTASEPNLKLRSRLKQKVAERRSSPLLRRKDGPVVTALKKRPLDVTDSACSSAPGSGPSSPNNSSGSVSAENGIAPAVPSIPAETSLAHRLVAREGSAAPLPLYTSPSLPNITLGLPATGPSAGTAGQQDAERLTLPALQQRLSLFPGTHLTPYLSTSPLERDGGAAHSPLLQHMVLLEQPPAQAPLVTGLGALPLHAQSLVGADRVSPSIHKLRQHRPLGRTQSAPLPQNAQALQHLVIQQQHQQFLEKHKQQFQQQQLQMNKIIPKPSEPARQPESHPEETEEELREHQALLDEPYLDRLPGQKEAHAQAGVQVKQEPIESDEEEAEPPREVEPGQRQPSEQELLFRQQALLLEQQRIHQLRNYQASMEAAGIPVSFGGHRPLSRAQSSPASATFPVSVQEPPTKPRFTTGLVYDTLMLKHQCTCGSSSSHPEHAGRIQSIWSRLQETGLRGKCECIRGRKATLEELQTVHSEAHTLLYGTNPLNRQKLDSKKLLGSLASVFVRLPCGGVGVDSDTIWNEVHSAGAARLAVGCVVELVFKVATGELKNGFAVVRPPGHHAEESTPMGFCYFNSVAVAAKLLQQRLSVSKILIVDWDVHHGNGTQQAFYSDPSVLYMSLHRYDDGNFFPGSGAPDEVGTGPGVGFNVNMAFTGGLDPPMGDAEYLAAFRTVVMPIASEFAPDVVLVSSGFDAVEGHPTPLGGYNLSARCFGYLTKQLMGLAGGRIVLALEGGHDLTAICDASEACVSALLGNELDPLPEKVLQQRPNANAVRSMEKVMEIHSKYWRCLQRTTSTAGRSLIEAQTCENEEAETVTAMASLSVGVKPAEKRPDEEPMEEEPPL
Histone deacetylase 5, sequence (Q9UQL6 whole entry): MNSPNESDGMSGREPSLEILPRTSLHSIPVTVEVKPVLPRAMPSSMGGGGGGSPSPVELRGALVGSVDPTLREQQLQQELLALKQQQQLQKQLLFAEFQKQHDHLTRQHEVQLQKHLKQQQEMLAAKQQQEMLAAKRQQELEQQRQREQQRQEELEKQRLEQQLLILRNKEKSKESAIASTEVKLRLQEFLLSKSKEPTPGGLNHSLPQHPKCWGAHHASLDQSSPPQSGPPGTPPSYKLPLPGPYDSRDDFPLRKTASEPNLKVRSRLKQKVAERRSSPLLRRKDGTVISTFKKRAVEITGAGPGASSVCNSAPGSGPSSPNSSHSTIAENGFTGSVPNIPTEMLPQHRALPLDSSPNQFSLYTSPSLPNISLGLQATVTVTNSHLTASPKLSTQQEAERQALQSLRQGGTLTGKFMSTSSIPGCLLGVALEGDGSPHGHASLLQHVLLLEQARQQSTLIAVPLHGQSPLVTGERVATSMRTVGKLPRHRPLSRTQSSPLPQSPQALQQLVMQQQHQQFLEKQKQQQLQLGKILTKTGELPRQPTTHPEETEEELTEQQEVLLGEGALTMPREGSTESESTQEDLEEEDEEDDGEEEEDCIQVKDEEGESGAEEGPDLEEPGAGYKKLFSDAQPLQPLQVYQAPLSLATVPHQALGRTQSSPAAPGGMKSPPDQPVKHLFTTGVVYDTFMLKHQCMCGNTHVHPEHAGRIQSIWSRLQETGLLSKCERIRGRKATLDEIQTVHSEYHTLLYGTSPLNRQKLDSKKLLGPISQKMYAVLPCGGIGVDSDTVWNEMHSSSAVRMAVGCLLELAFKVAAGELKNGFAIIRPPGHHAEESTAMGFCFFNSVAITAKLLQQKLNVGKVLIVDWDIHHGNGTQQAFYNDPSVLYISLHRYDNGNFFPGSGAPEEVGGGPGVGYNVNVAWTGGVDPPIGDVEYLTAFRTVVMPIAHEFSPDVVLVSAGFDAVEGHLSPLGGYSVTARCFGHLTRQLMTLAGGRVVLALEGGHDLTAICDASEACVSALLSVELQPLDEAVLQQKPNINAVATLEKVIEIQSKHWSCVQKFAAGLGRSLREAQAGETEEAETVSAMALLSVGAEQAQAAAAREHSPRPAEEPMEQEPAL
Histone deacetylase 1, sequence (Q13547 whole entry): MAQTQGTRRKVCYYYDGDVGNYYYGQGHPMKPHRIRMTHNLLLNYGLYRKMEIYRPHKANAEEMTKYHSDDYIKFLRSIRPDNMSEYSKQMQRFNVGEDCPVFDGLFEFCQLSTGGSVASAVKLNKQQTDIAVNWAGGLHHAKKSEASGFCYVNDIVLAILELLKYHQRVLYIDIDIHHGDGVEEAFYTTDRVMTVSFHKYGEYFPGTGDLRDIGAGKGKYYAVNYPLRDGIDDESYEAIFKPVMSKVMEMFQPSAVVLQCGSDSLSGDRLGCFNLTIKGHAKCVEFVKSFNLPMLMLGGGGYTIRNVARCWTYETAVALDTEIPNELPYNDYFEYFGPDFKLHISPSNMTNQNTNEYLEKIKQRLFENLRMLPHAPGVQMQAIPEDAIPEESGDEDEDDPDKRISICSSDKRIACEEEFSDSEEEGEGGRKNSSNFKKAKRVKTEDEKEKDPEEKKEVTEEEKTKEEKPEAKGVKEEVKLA

The term Ki denotes a dissociation constant, usually derived from enzyme kinetics or from competition with a known ligand. Lower therefore signals tighter binding. With `Cc1ccc(NC(=O)C(F)(F)C(F)(F)C(F)(F)C(F)(F)C(F)(F)C(F)(F)C(=O)NO)cc1C`, the Ki came to 1.6 µM in experiment [1]; 5.8 µM in [2]; 0.1 µM in experiment [3]; 0.11 µM in experiment [4]; 0.11 µM in [5]; 7 µM on Histone deacetylase 1. Further, the Ki in experiment [6] is 20 µM; on Histone deacetylase 7, 2.5 µM; on Histone deacetylase 8 it was 8.4 µM; on Histone deacetylase 4, greater than 50 µM; on Histone deacetylase 5 it was greater than 50 µM.

For the compound `CN(C)c1ccc(NC(=O)C(F)(F)C(F)(F)C(F)(F)C(F)(F)C(F)(F)C(F)(F)C(=O)NO)cc1`, the Ki is greater than 50 µM in experiment [1]; greater than 50 µM in experiment [2]; 2.7 µM in experiment [3]; greater than 50 µM in experiment [4]; greater than 50 µM in experiment [5]; greater than 50 µM at Histone deacetylase 1. Besides, the Ki (in experiment [6]; on Histone deacetylase 7; at Histone deacetylase 8; on Histone deacetylase 4; at Histone deacetylase 5) was greater than 50 µM in each case.

In the case of `O=C(NO)C(F)(F)C(F)(F)C(F)(F)C(F)(F)C(F)(F)C(F)(F)C(=O)Nc1ccc(F)cc1`, the inhibition constant (Ki) in experiment [1] is 0.49 µM; in [2], greater than 50 µM; in experiment [3] it was 0.46 µM; in experiment [4], 0.33 µM; in experiment [5], 0.33 µM; at Histone deacetylase 1 it was greater than 50 µM. Also, the Ki (in [6]; at Histone deacetylase 7; on Histone deacetylase 8; at Histone deacetylase 4; on Histone deacetylase 5) was greater than 50 µM each time.

Regarding `Cc1ccccc1NC(=O)C(F)(F)C(F)(F)C(F)(F)C(F)(F)C(F)(F)C(F)(F)C(=O)NO`, the Ki in experiment [1] is 84 µM; in [2], greater than 50 µM; in experiment [3] it was 0.16 µM; in experiment [4] it was 0.62 µM; in [5], 0.62 µM; at Histone deacetylase 1, greater than 50 µM. Besides, the inhibition constant Ki (in [6]; at Histone deacetylase 7; on Histone deacetylase 8; at Histone deacetylase 4; on Histone deacetylase 5) was greater than 50 µM each time.

`O=C(NO)C(F)(F)C(F)(F)C(F)(F)C(F)(F)C(F)(F)C(F)(F)C(=O)Nc1cccc(Cl)c1`: the Ki in [1] is 0.073 µM; in experiment [2] it was 11 µM; in experiment [3], 0.046 µM; in experiment [4] it was 0.17 µM; in experiment [5] it was 0.17 µM; at Histone deacetylase 1 it was greater than 50 µM. Also, the inhibitory constant (Ki) (in [6]; on Histone deacetylase 7; at Histone deacetylase 8; on Histone deacetylase 4; at Histone deacetylase 5) was greater than 50 µM each time.

Turning to `COc1ccc(NC(=O)C(F)(F)C(F)(F)C(F)(F)C(F)(F)C(F)(F)C(F)(F)C(=O)NO)cc1`, the inhibition constant Ki in experiment [1] is 0.37 µM; in experiment [2], greater than 50 µM; in [3], 1.2 µM; in [4] it was 0.18 µM; in [5], 0.18 µM; at Histone deacetylase 1, greater than 50 µM. Further, the inhibitory constant (Ki) (in [6]; at Histone deacetylase 7; on Histone deacetylase 8; on Histone deacetylase 4; on Histone deacetylase 5) was greater than 50 µM in each case.

For `Cc1cccc(NC(=O)C(F)(F)C(F)(F)C(F)(F)C(F)(F)C(F)(F)C(F)(F)C(=O)NO)c1`, the Ki in [1] was 0.27 µM; in [2], 11 µM; in experiment [3], 0.092 µM; in [4], 0.45 µM; in experiment [5] it was 0.45 µM; on Histone deacetylase 1, greater than 50 µM. For the same compound, the Ki (in experiment [6]; at Histone deacetylase 7; at Histone deacetylase 8; at Histone deacetylase 4; on Histone deacetylase 5) was greater than 50 µM throughout.

Take `O=C(NO)C(F)(F)C(F)(F)C(F)(F)C(F)(F)C(F)(F)C(F)(F)C(=O)Nc1ccccc1Cl`: the inhibition constant (Ki) in [1] is 0.8 µM; in [2] it was greater than 50 µM; in experiment [3], 0.16 µM; in experiment [4], 0.24 µM; in [5], 0.24 µM; on Histone deacetylase 1, greater than 50 µM. Moreover, the inhibitory constant (Ki) (in [6]; on Histone deacetylase 7; at Histone deacetylase 8; at Histone deacetylase 4; on Histone deacetylase 5) was greater than 50 µM throughout.
